Most compounds without a hit are left out; they make up all but 4.2% or so of the library.
PfM18AAP inh-1: blocks P. falciparum M18 aspartyl aminopeptidase; inhibition, % at 7.35 µM; AID 1822; recombinant PfM18AAP, H-Glu-NHMec fluorogenic cleavage; hit rate 1.2% among 290,000;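 active = inhibition above the campaign mean inhibition over all tested compounds plus 3 SD, cut at about 28% in these data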
SENP1 inh: inhibitors of human SENP1 SUMO protease catalytic domain | recombinant SENP1 catalytic domain, CyPet-SUMO1-YPet FRET cleavage | inhibition, % at 10 µM | AID 624204 | hit rate 0.21% among 360,000;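 active = inhibition at least 30% at 10 µM, raw YFP signal under a set limit, fluorescence ratio 0.5 to 1.5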
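Material – human SENP1 catalytic domain · Input – SENP1 enzyme, 20 pM final · Compound dosing – single concentration of 10 µM compound, 0.5% DMSO final · Timing – enzyme reaction for 50 min at room temperature, dark · Measured by – FRET fluorescence in CFP and YFP emission channels · Control set – no-enzyme wells low, DMSO-plus-enzyme wells high control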
GAA850 FXN act: frataxin GAA850 promoter activation; HEK293 lucGAA850 FXN promoter luciferase reporter, 24 h; percent of 10 µM SAHA response; activation, % at 6 µM; hit rate 0.56% among 360,000; AID 540364;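 active = activation above the average of all compounds screened plus 3 SD, cutoff fixed separately per campaign, cut at about 7.5% in these data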
HDAC3 inhib: inhibitors of human histone deacetylase 3 | recombinant HDAC3, fluorogenic peptide/trypsin coupled, fluorescence | inhibition, % at 8.3 µM | AID 2718 | hit rate 0.15% among 320,000 | O15379; in the data active = inhibition above about 26%, passing the limit was not always enough
CTSL1 counter-1: cathepsin L1 inhibition, PFM18AAP counter-screen; recombinant F. hepatica cathepsin L1, Z-Leu-Arg-MCA fluorescence; inhibition, % at 5.96 µM; hit rate 0.49% among 300,000;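 active = inhibition above the mean of all tested compounds plus 3 SD, set per screening campaign, cut at about 17% in these data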
AHR activator: activates the human aryl hydrocarbon receptor. hit rate 2.5% among 320,000. activation, % at 5 µM. AHR-responsive luciferase reporter cells, luminescence; in the data active = activation above about 47%
PfM18AAP inh-2: confirmation of Plasmodium falciparum M18 aspartyl aminopeptidase inhibitors. shares compounds with PfM18AAP inh-1. recombinant PfM18AAP, H-Glu-NHMec fluorogenic cleavage. inhibition, % at 7.35 µM. hit rate 28% among 2,400;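 active = mean inhibition over replicate wells above the hit cutoff set for the earlier primary screen, cut at about 29% in these data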
CTSL1 counter-2: counter-screen for PFM18AAP inhibitors: confirmation of human cathepsin L inhibitors | 2,400 tested, under 10 active | inhibition, % at 5.96 µM | AID 2178 | shares compounds with PfM18AAP inh-1 | purified cathepsin L1, Z-Leu-Arg-MCA fluorescence;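 active = average inhibition across replicates above the hit cutoff set in the earlier primary screen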
Target sequence (P07711 whole entry, looked up): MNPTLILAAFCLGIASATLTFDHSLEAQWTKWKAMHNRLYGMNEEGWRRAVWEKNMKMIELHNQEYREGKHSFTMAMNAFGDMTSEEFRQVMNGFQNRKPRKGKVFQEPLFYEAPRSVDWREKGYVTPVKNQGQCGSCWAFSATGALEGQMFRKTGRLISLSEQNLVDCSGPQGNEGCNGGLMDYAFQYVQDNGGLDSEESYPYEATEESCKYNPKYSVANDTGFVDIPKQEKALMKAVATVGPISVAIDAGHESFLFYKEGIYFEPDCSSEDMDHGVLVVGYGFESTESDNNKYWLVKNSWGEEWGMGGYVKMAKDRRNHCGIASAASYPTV
GAA30 counter: counter-screen for GAA850 frataxin promoter activators: GAA30 promoter activation; hit rate 66% among 1,900; HEK293 lucGAA30 FXN promoter luciferase, 24 h; DMSO = 0%, 5 µM ipriflavone = 100%; shares compounds with GAA850 FXN act; AID 588350; activation, % at 6 µM;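 active = mean activation above the mean of solvent-only control wells plus 3 SD, cut at about 22% in these data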;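 note: counterscreen of GAA850 promoter hits where activity marks nonselective or luminescence artifacts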
GAA850 confirm: GAA850 FXN promoter activation confirmation; HEK293 lucGAA850 FXN promoter luciferase reporter, 24 h; 100% = activation by SAHA; shares compounds with GAA850 FXN act; hit rate 86% among 1,900; activation, % at 6 µM;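 active = mean activation above a set limit taken from the primary screen, cut at about 8% in these data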
Numbers stand for hits.

How did Nc1nc(=S)c2ncn([C@@H]3O[C@H](CO)[C@@H](O)[C@H]3O)c2[nH]1 do in these assays?
SENP1 inh: inactive; GAA850 FXN act: inactive; HDAC3 inhib: inactive; CTSL1 counter-1: inactive; AHR activator: inactive

Results for Oc1ccc(-c2csc(-c3ccccc3)n2)cc1O ?
PfM18AAP inh-1: 55; SENP1 inh: inactive; GAA850 FXN act: 8.8; HDAC3 inhib: inactive; CTSL1 counter-1: inactive; AHR activator: inactive; PfM18AAP inh-2: 60; CTSL1 counter-2: inactive; GAA30 counter: 41; GAA850 confirm: 34

What do the screens show for `Oc1ccc(-c2csc(Nc3ncccn3)n2)cc1O`?
PfM18AAP inh-1: 65; SENP1 inh: inactive; GAA850 FXN act: 16; PfM18AAP inh-2: 53; CTSL1 counter-2: inactive; GAA30 counter: 108; GAA850 confirm: 45

How did CCCc1nnc(NC(=O)CN2CCN(C)CC2)s1 do in these assays?
PfM18AAP inh-1: inactive; SENP1 inh: inactive; GAA850 FXN act: inactive; HDAC3 inhib: inactive; CTSL1 counter-1: inactive; AHR activator: inactive

Results for O=C(NNC(=O)c1ccc(F)cc1F)c1ccc2c(c1)OCO2 ?
PfM18AAP inh-1: inactive; SENP1 inh: inactive; GAA850 FXN act: inactive; HDAC3 inhib: inactive; CTSL1 counter-1: inactive; AHR activator: inactive

How did CC(=O)Nc1ccc(OC(=O)c2cccnc2)cc1 do in these assays?
PfM18AAP inh-1: inactive; SENP1 inh: inactive; GAA850 FXN act: inactive; HDAC3 inhib: inactive; CTSL1 counter-1: inactive; AHR activator: inactive

What do the screens show for `CC(=O)Oc1ccc(C(=O)Nc2ccc(S(=O)(=O)NCC3CCCO3)cc2)cc1` (centres undefined)?
PfM18AAP inh-1: inactive; SENP1 inh: inactive; GAA850 FXN act: inactive; HDAC3 inhib: inactive; CTSL1 counter-1: inactive; AHR activator: inactive

How did COc1ccc(CNC(=S)Nc2cccc(OC)c2)cc1 do in these assays?
PfM18AAP inh-1: inactive; SENP1 inh: inactive; GAA850 FXN act: inactive; HDAC3 inhib: inactive; CTSL1 counter-1: inactive; AHR activator: inactive

Results for Oc1ccc(-c2csc(-c3cccnc3)n2)cc1O ?
PfM18AAP inh-1: 73; SENP1 inh: inactive; GAA850 FXN act: 14; HDAC3 inhib: inactive; CTSL1 counter-1: inactive; AHR activator: inactive; PfM18AAP inh-2: 85; CTSL1 counter-2: inactive; GAA30 counter: 62; GAA850 confirm: 31

How did COc1cccc(NC(=O)COC(=O)CCn2c(C)csc2=O)c1 do in these assays?
SENP1 inh: inactive; GAA850 FXN act: inactive; HDAC3 inhib: inactive; CTSL1 counter-1: inactive; AHR activator: inactive

What do the screens show for `CC(C)N=c1scc(-c2ccco2)n1/N=C/c1ccc(O)c(O)c1`?
PfM18AAP inh-1: 45; SENP1 inh: inactive; GAA850 FXN act: 12; HDAC3 inhib: inactive; CTSL1 counter-1: inactive; AHR activator: inactive; PfM18AAP inh-2: 49; CTSL1 counter-2: inactive; GAA30 counter: 68; GAA850 confirm: 42

What do the screens show for `COc1cccc2sc(NNC(=O)C3=COCCO3)nc12`?
PfM18AAP inh-1: 43; SENP1 inh: inactive; GAA850 FXN act: 8.2; HDAC3 inhib: inactive; CTSL1 counter-1: inactive; AHR activator: inactive; PfM18AAP inh-2: inactive; CTSL1 counter-2: inactive; GAA30 counter: 86; GAA850 confirm: 33

How did COc1ccc(Cl)cc1NC(=O)CN(C)C(=O)C1CCN(C(=O)Nc2ccccc2)CC1 do in these assays?
SENP1 inh: inactive; GAA850 FXN act: inactive; HDAC3 inhib: inactive; AHR activator: inactive

What do the screens show for `CC(C)C(NC(=O)c1ccc2c(c1)OCO2)C(=O)N/N=C/c1cccs1` (centres undefined)?
PfM18AAP inh-1: inactive; SENP1 inh: inactive; GAA850 FXN act: inactive; HDAC3 inhib: inactive; CTSL1 counter-1: inactive; AHR activator: inactive

Bioassay records as filed in PubChem BioAssay.
